# TRPC6 activator: mouse TRPC6 channel activators, primary screen, cell-based, HEK293, membrane potential dye. actives 0.13% (n = 310,000). HEK293-TRPC6 membrane potential dye fluorescence; active compounds read high. Short transient receptor potential channel 6 (Mus musculus), Q61143. B-score at 10 µM;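 active = B-score of the integrated fluorescence ratio above library mean plus 3 SD, and starting fluorescence ratio within library mean plus 5 SD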;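 note: higher score means more depolarization so channel activation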
# Target sequence (Q61143 whole entry, looked up): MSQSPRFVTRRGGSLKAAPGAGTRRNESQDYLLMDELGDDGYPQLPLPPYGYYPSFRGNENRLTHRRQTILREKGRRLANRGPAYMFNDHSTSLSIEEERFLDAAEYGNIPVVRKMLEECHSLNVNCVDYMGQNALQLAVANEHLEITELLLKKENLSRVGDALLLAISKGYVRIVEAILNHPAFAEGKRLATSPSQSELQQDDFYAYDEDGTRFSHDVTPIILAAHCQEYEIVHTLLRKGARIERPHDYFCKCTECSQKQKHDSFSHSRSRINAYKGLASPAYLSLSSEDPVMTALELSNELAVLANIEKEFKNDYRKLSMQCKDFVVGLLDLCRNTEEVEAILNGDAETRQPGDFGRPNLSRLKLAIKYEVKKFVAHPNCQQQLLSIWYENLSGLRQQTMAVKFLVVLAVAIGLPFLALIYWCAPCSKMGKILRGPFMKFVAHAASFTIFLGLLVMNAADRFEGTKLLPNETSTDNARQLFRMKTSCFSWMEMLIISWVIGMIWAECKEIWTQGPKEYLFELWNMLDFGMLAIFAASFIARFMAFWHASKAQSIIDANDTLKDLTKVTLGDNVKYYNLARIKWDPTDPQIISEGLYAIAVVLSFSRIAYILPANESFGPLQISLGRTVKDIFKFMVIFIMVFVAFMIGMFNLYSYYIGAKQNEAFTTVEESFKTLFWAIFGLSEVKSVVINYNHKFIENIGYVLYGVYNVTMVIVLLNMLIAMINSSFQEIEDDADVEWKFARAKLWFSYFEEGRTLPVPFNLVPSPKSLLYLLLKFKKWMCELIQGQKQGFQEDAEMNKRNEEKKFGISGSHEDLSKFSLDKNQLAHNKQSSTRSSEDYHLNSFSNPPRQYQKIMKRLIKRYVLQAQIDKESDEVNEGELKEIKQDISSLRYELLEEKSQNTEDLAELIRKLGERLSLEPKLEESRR
# TRPC4 block: inhibitors of mouse TRPC4 channel, primary screen, Fluo4 calcium, HEK293 TRPC4beta/mu-opioid cells; B-score at 10 µM; actives 0.39% (n = 300,000); Short transient receptor potential channel 4 (Mus musculus), Q9QUQ5; DAMGO-evoked Fluo4 calcium flux; active compounds read low;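 active = B-score over 3 SD under the library average, no early fluorescence shift, positive overall ratio signal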
#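 Assay system: TRPC4beta/mu-opioid receptor HEK293 cell line; compound dosing: single concentration per test compound; detection: Fluo4 Ca2+ flux fluorescence; evaluation: per-well B score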
# TRPC4 potent: positive allosteric modulators of TRPC4, primary screen, cell-based, mouse TRPC4beta, HEK293 mu-opioid, Fluo-4 calcium. Short transient receptor potential channel 4 (Mus musculus), Q9QUQ5. DAMGO EC20, Fluo-4 Ca2+ flux; active compounds read high. B-score at 10 µM. actives 0.42% (n = 310,000). AID 2227, 2009;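 active = B-score of calcium response area above 5 SD of library B-scores, with initial fluorescence ratio within 5 SD of library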;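 note: B-score of integrated fluorescence ratio over time as area under calcium response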
# TRPC4 act: activators of mouse TRPC4 channel, primary screen, Fluo4 calcium, HEK293 TRPC4beta/mu-opioid cells; Short transient receptor potential channel 4 (Mus musculus), Q9QUQ5; Fluo4 calcium fluorescence; active compounds read high; B-score at 10 µM; actives 0.49% (n = 310,000); AID 2237, 2010;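 active = B-score above 5 SD of library B-scores, and initial fluorescence ratio not above library mean plus 5 SD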;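 note: positive B-score marks a calcium rise read as TRPC4 activation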
#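 Assay system: HEK293 cells stably co-expressing mouse TRPC4beta and mu-opioid receptor / Timing: Fluo4 dye loading 45 min at room temperature, 110 s recording / Signal: Fluo4 calcium-sensitive dye fluorescence, kinetic, 1 Hz baseline / Read-out: integrated baseline-normalised fluorescence ratio, converted to per-well B score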
# TRPC6 inh: mouse TRPC6 channel inhibitors, primary screen, cell-based, HEK293, membrane potential dye; actives 1.1% (n = 310,000); B-score at 10 µM; ACh-evoked depolarization; active compounds read low;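 active = B-score under library mean minus 3 SD, initial fluorescence not abnormally high, positive integrated signal ratio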;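 note: B-score derived from integrated fluorescence ratio over the kinetic read; more negative B-score means stronger inhibition of depolarization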
# Numbers without * were called inactive; i = inactive. Sampled rows, rich in hits. Any-hit rate of the full collection: about 2.3%.
SMILES,TRPC6 activator,TRPC4 block,TRPC4 potent,TRPC4 act,TRPC6 inh
O=C(NCCCN1CCCC1=O)c1ccc(S(=O)(=O)Nc2ccccc2F)cc1,i,i,i,i,i
CC(C)(C)C1CCc2c(sc(NC(=O)C3CC=CCC3C(=O)O)c2C#N)C1 (stereo not given),i,-6*,i,i,i
CCCn1c(NCc2ccc(C)o2)nc2ccccc21,i,-6*,i,i,i
CCC1CCCCN1Cc1nc2c(c(=O)n(C)c(=O)n2C)n1Cc1ccccc1 (stereo not given),i,-6*,i,i,i
CCN(CC)S(=O)(=O)c1ccc(NC(=O)Cn2c(=O)oc3ccccc32)cc1,i,-6*,i,i,i
CCC1=NN(C(=O)c2ccc(Cl)cc2)C(O)(c2ccccc2)C1 (stereo not given),i,i,i,i,i
Cc1nnc(SCC(=O)N2c3ccccc3CC2C)[nH]c1=O (stereo not given),i,i,i,i,i
Cc1ccc(O)c(C(=O)c2cc(C#N)c(=O)n(-c3c(C)n(C)n(-c4ccccc4)c3=O)c2)c1,i,i,i,i,i
Cc1[nH]c(C)c(S(=O)(=O)NCc2ccc(Cl)cc2)c1C(=O)N1CCCC1,i,i,i,i,i
Cc1cc(NC(=O)CCC(=O)N(CC(=O)NC2CCCC2)c2ccc(C(C)C)cc2)no1,i,i,i,i,i
Cc1ccc(S(=O)(=O)N2CCN(c3cc4c(cc3[N+](=O)[O-])n(C)c(=O)n4C)CC2)cc1,i,i,15*,i,i
Cc1nc(NC(=O)c2ccc(Cl)cc2)nc2cc3c(cc12)OCO3,i,i,i,i,i
Cc1ccccc1C(=O)NC1CC(C)(C)NC(C)(C)C1,i,i,i,i,i
Cc1ccc(NC(=S)N2CCCN(Cc3ccc(F)cc3)C2)c(C)c1,i,i,i,60*,i
COc1ccc(NC(=O)c2ccc(S(=O)(=O)N3CCOCC3)o2)cc1,i,i,i,i,i
CC(C)=CC(O)C/C(C)=C/COc1ccc2ccc(=O)oc2c1 (stereo not given),i,i,i,i,i
NC(=O)N/N=C1\c2ccccc2-c2c(C(N)=O)cccc21,i,-5*,i,i,i
CCCN1C2=NCCN2c2cc(C)c(C)cc21,i,-7*,i,i,i
CC(C)c1ccc(C2C3CSCC=C3C(C#N)=C(N)C2(C#N)C#N)cc1 (stereo not given),i,i,23*,i,i
CCOC(=O)c1sc(NC(=O)CN2CCN(c3ccccc3)CC2)nc1C,i,i,i,i,i
CCOC(=O)C1(CCOc2ccccc2)CCN(Cc2cccc(-n3cccn3)c2)CC1,i,i,i,98*,i
CCOc1cc(CN2CCCCC2)ccc1OC,i,i,i,i,i
CCOP(=O)(OCC)c1nc(-c2cccc3ccccc23)oc1NCc1ccc(OC)cc1,i,i,13*,i,i
CCOC(=O)C/C(C)=N/NC(=O)C1CC1(c1ccccc1)c1ccccc1 (stereo not given),i,i,i,i,i

# From PubChem BioAssay
